Results of several laboratories.
Compare with care: the assays were run in different laboratories.
Target: Non-receptor tyrosine-protein kinase TNK1 (TNK1, Homo sapiens, UniProt Q13470)
One construct used (Q13470 1-666): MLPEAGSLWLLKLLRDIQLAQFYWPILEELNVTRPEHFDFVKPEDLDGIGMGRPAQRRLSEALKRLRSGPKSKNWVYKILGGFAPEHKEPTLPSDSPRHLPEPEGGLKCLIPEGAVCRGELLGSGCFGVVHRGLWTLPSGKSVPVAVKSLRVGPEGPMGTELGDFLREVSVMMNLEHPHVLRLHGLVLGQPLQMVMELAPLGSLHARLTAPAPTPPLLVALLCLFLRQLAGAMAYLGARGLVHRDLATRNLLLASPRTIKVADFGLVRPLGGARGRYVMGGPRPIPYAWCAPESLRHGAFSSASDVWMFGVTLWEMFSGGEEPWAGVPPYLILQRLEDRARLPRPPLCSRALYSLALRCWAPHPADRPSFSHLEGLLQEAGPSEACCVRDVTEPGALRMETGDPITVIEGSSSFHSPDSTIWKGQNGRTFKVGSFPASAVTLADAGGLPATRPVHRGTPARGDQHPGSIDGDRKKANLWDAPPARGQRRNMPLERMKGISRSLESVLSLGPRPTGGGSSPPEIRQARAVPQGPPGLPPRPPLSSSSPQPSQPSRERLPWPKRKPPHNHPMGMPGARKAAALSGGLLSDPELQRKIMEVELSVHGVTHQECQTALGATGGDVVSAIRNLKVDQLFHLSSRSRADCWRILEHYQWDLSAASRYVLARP

Structure (SMILES) | read-out | method | tested at | remaining binding
CN(C)c1nccc(-c2cnc3ncccn23)n1 | binding | – | 1 µM | 100%
O=C(c1ccc(Nc2ncc(Cl)c(-c3cc4ccccc4s3)n2)cc1)N1CCC(N2CCCC2)CC1 | binding | competition with immobilised ligand | 1 µM | 15%
Cn1cc(Cl)c2c(Oc3c(F)cc(Nc4cc(Cl)nc(N)n4)cc3F)ccnc21 | cell-free assay | competition with immobilised ligand | 0.1 µM | 100%
c1cnn2ncc(-c3ccnc(N4CCC45COC5)n3)c2c1 | binding | – | 1 µM | 100%
COc1ncc2cc3ccccc3nc2c1C#N | cell-free assay | competition with immobilised ligand | 5 µM | 100%
CNC(=O)Nc1ccc2c(c1)CC[C@@]21OC(=O)N(CC(=O)N(Cc2ccc(F)cc2)[C@@H](C)C(F)(F)F)C1=O | cell-free assay | competition with immobilised ligand | 1 µM | 86%
CNC(=O)[C@@H]1CC[C@@H](n2c(-c3ccc4cnccc4c3)nc3ccc(C(=O)NCc4cccc(C(N)=O)c4)cc32)C1 | binding | competition with immobilised ligand | 1 µM | 97%
O=C(c1ccc(Nc2nccc(-c3cc4ccccc4s3)n2)cc1)N1CCC(N2CCCC2)CC1 | binding | competition with immobilised ligand | 1 µM | 27%
C[C@@H]1CCN(c2nccc(-c3cnn4ncccc34)n2)C1 | binding | – | 1 µM | 100%
O=C(Nc1ccc(Oc2ccc(F)cc2)cc1)N1CCc2ncccc2[C@H]1c1ccc(F)cc1 | cell-free assay | competition with immobilised ligand | 1 µM | 96%
O=C(c1ccc(Nc2ncc(Cl)c(-c3ccc(Cl)s3)n2)cc1)N1CCC(N2CCCC2)CC1 | binding | competition with immobilised ligand | 1 µM | 13%
C=CC(=O)N1CCC(C(=O)NCC(=O)N2CCN(c3nc(-c4cnc(N)nc4C(F)F)nc(N4CCOCC4)n3)CC2)CC1 | binding | competition with immobilised ligand | 1 µM | 83%
COc1cc(C(=O)N2CCC(N3CCN(C)CC3)CC2)ccc1Nc1ncc2c(n1)N(C)c1ccccc1C(=O)N2C | binding | competition with immobilised ligand | 10 µM | 2.8%
Cc1c(C(=O)O)cc(-c2ccc(C3CCNCC3)cc2)c2ccc(-c3ccc(C(F)(F)F)cc3)cc12 | binding | competition with immobilised ligand | 1 µM | 100%
CN(C)c1nccc(-c2cnn3ncccc23)n1 | binding | – | 1 µM | 67%
O=C(NCC1CCOCC1)c1n[nH]cc1NC(=O)c1c(F)cccc1F | binding | competition with immobilised ligand | 1 µM | 98%
N[C@@H]1CCN(c2nccc(-c3cnn4ncccc34)n2)C1 | binding | – | 1 µM | 100%
CNC(=O)c1ccc(Nc2ncc(C(F)(F)F)c(NCc3nccnc3N(C)S(C)(=O)=O)n2)cc1 | cell-free assay | competition with immobilised ligand | 0.1 µM | 100%
Nc1ncc2c(n1)-c1c([nH]c3ccc(C#CC4CC4)cc13)CCCC2 | binding | competition with immobilised ligand | 1 µM | 100%
FC(F)(F)Oc1cccc(-c2cnc3ccc(-c4ccncc4)nn23)c1 | binding | competition with immobilised ligand | 5 µM | 88%
CN(CCCC(F)(F)F)c1nccc(-c2cnn3ncccc23)n1 | binding | – | 1 µM | 83%
Cc1noc([C@H]2C[C@@H](c3ccc(C(F)(F)F)cc3)CN(C(=O)N3CCS(=O)(=O)C3)C2)n1 | cell-free assay | competition with immobilised ligand | 1 µM | 100%
